Data set [1] addresses Aldo-keto reductase family 1 member B1 (Rattus norvegicus, UniProt P07943). The experiment in a line: Inhibition of Wistar rat lenses ALR2 using D,L-glyceraldehyde as substrate preincubated for 10 mins before substrate addition measured after 4 mins by spectrophotometry.
The species entered for the next data set is Rattus norvegicus. The experiment in a line: Selectivity ratio for Wistar rat lenses ALR2 over Wistar rat kidney ALR1. The format is tissue-based. The note with it: Lens of camera-type eye.
Data set [2] is described as follows: Antioxidant activity assessed as DPPH scavenging activity at 100 uM after 30 mins by UV spectrophotometry. The note with it: 0.5 h. The format is physicochemical. (In general: Loss of DPPH colour is used to gauge radical scavenging.)
Data set [3] in a line: Antioxidant activity assessed as DPPH scavenging activity after 30 mins by UV spectrophotometry. The class given is physicochemical.
The next data set has as its system Brain. Kind of data set: Antioxidant activity in rat brain assessed as inhibition of lipid peroxidation by TBARS assay. The class given is functional, tissue-based. The essentials:
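Fresh rat brain homogenized in ice-cold saline, centrifuged; lipoperoxidation driven by Fe(III)/ascorbic acid, compounds at 100 μM; malondialdehyde measured as TBARS (trichloroacetic acid, then thiobarbituric acid, red color at 532 nm); protein by Coomassie method.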

Data set [4] in a line: Antioxidant activity assessed as DPPH scavenging activity at 50 uM after 30 mins by UV spectrophotometry. The format is physicochemical. The note with it: 0.5 h.
The nature of data set [5]: Antioxidant activity assessed as DPPH scavenging activity at 10 uM after 30 mins by UV spectrophotometry. The class given is physicochemical. The following applies: 0.5 h.

Calls of active or inactive are those of the source. No cut-off for these calls is given here.

The text below walks through data of ChEMBL document CHEMBL3407362, “Design and synthesis of potent and multifunctional aldose reductase inhibitors based on quinoxalinones” (J Med Chem, 2015).

In the case of `O=C(O)Cn1c(=O)c(Cc2ccccc2)nc2ccccc21`, inhibition in data set [1] was half-maximal at 1110 nM (IC50).
Still for that read-out and setting: the figure for `O=C(O)Cn1c(=O)c(-c2c[nH]c3ccccc23)nc2ccc(Br)cc21` is 368 nM.
The same measure, in the same setting: as for `O=C(O)Cn1c(=O)c(-c2ccc(F)cc2)nc2ccc(-c3ccc(F)cc3)cc21`, the figure is 2130 nM.
The same measure, in the same setting: the figure for `O=C(O)Cn1c(=O)c(-c2c[nH]c3ccccc23)nc2ccccc21` is 639 nM; for `O=C(O)Cn1c(=O)c(-c2cc3ccccc3s2)nc2ccc(Cl)cc21` it is 238 nM.
For `O=C(O)Cn1c(=O)c(-c2ccc(O)cc2O)nc2cc(F)ccc21`, the IC50 (in general, the concentration that inhibits the measured activity by half) in data set [1] worked out at 63 nM.
On to `O=C(O)Cn1c(=O)c(Oc2ccccc2)nc2ccccc21`, for which the Selectivity ratio in the data set filed under Rattus norvegicus stood at 12.5. Inhibition in data set [1] was half-maximal at 468 nM (IC50).
On to `O=C(O)Cn1c(=O)c(-c2ccc(O)cc2O)nc2ccccc21`, for which half-maximal inhibition in data set [1] (IC50) was put at 397 nM.
On the same count and under the same terms, the figure for `O=C(O)Cn1c(=O)c(-c2ccc(O)cc2O)nc2ccc(Cl)cc21` is 69 nM.
As for `O=C(O)Cn1c(=O)c(/C=C/c2ccc(O)cc2)nc2ccccc21`, the Activity in data set [2] came out at 71.8%. The half-inhibitory concentration (IC50) in data set [3] came out at 51.5 µM; in data set [1] it was 182 nM. In addition, in the data set with Brain, the inhibition entry was “Active”.
As for `O=C(O)Cn1c(=O)c(/C=C/c2ccc(O)cc2)nc2ccc(F)cc21`, the Activity in data set [2] turned out to be 67.2%. Further, the inhibition result in the data set with Brain was “Active”. Further, it took 153 nM to reach half-maximal inhibition in data set [1] (IC50).
For `O=C(O)Cn1c(=O)c(Sc2ccccc2)nc2ccccc21`, in the data set listed under Rattus norvegicus, the Selectivity ratio came to 2.7. 421 nM corresponded to half-maximal inhibition in data set [1] (IC50).
With `O=C(O)Cn1c(=O)c(-c2ccc(F)cc2)nc2ccc(F)cc21`, it took 874 nM to reach half-maximal inhibition in data set [1] (IC50).
`O=C(O)Cn1c(=O)c(Sc2ccc(Cl)cc2)nc2ccccc21`: in the data set listed under Rattus norvegicus, the Selectivity ratio worked out at 1.9. Moreover, the IC50 in data set [1] was 273 nM.
For `O=C(O)Cn1c(=O)c(Sc2ccc(Br)cc2)nc2ccc(Br)cc21` the same measures were 3.7 and 467 nM.
As for `O=C(O)Cn1c(=O)c(-c2ccc(O)cc2O)nc2cc(Cl)ccc21`, the IC50 in data set [1] was 95 nM.
In the case of `O=C(O)Cn1c(=O)c(Sc2ccc(Br)cc2)nc2ccc(Cl)cc21`, the Selectivity ratio in the data set filed under Rattus norvegicus worked out at 6.1. Besides, the half-inhibitory concentration (IC50) in data set [1] came out at 326 nM.
The molecule `O=C(O)Cn1c(=O)c(-c2ccc(O)cc2O)nc2cc(Br)ccc21` gave a 50% inhibitory concentration (IC50) in data set [1] of 139 nM.
With `O=C(O)Cn1c(=O)c(-c2ccc(F)cc2)nc2ccccc21`, the IC50 in data set [1] came out at 3380 nM.
For the molecule `O=C(O)Cn1c(=O)c(CCc2ccc(O)cc2)nc2ccccc21`, in data set [2], the Activity came to 16.2%. In data set [1], this molecule had an IC50 of 798 nM.
For the molecule `O=C(O)Cn1c(=O)c(CCc2ccc(O)cc2)nc2ccc(F)cc21`, the Activity in data set [2] was determined as 14.7%. In data set [1], the IC50 turned out to be 652 nM.
`O=C(O)Cn1c(=O)c(Sc2ccc(Cl)cc2)nc2ccc(F)cc21`: the Selectivity ratio in the data set listed under Rattus norvegicus worked out at 3.1. This molecule also showed a concentration for half-maximal inhibition (IC50) in data set [1] of 56 nM.
For `O=C(O)Cn1c(=O)c(Sc2ccc(Br)cc2)nc2cc(Br)ccc21` the same measures were 10.2 and 319 nM.
In data set [1], `O=C(O)Cn1c(=O)c(-c2ccc(O)cc2O)nc2ccc(Cc3ccc(F)cc3)cc21` showed an IC50 of 3340 nM.
The same measure, in the same setting: the figure for `O=C(O)Cn1c(=O)c(-c2ccc(O)cc2)nc2ccccc21` is 2590 nM.
Molecule `O=C(O)Cn1c(=O)c(-c2ccc(O)cc2O)nc2ccc(F)cc21` registered an IC50 in data set [1] of 32 nM.
Consider `O=C(O)Cn1c(=O)c(-c2ccc(F)cc2)nc2ccc(Cl)cc21`, for which the half-maximal inhibitory concentration (IC50) in data set [1] came to 1520 nM.
On to `O=C(O)Cn1c(=O)c(Sc2ccc(Cl)cc2)nc2ccc(Br)cc21`, for which the Selectivity ratio in the data set listed under Rattus norvegicus was 8.3. The molecule further returned an IC50 in data set [1] of 395 nM.
For the molecule `O=C(O)Cn1c(=O)c(-c2ccccc2)nc2ccccc21`, the midpoint of inhibition in data set [1], the IC50, lay at 5980 nM.
In data set [1], `COc1ccc(/C=C/c2nc3ccccc3n(CC(=O)O)c2=O)cc1` returned a half-maximal inhibitory concentration (IC50) of 4180 nM.
As to `O=C(O)Cn1c(=O)c(Sc2ccc(Br)cc2)nc2ccccc21`, the Selectivity ratio in the data set filed under Rattus norvegicus is 6.9. The same molecule showed a 50% inhibitory concentration (IC50) in data set [1] of 296 nM.
In data set [1], `O=C(O)Cn1c(=O)c(-c2ccc(O)cc2O)nc2ccc(Br)cc21` came in with an IC50 of 91 nM.
Regarding `O=C(O)Cn1c(=O)c(Sc2ccc(Cl)cc2)nc2ccc(Cl)cc21`, the Selectivity ratio in the data set listed under Rattus norvegicus came to 5.1. Further, inhibition in data set [1] was half-maximal at 158 nM (IC50).
As for `COc1cc(/C=C/c2nc3ccccc3n(CC(=O)O)c2=O)ccc1O`, the Activity in data set [2] worked out at 95.4%; in data set [4] it was 68.8%; in data set [5] it was 39.6%. Further, the IC50 was 24.1 µM in data set [3] and 419 nM in data set [1]. In the data set with Brain, the inhibition entry was “Active”.
On to `O=C(O)Cn1c(=O)c(Sc2ccc(Br)cc2)nc2ccc(F)cc21`, for which the Selectivity ratio in the data set filed under Rattus norvegicus was found to be 1.9. In data set [1], this molecule displayed a 50% inhibitory concentration (IC50) of 191 nM.
